# Hits are enriched below; roughly 4.8% of the tested compounds scored in any of these assays.
# ALR H2O2 inh – blocks human ALR sulfhydryl oxidase activity; AID 485317; inhibition, % (test concentration not listed); purified ALR, DTT oxidation, H2O2 HRP-luminol luminescence; P55789; hit rate 3.8% among 290,000;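 active = mean replicate inhibition above about 79%, with every replicate also reaching it, limit read from the data; inconclusive = only one of the two criteria met; inactive = mean below limit and not every replicate reaching it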
# Target sequence (P55789 whole entry, looked up): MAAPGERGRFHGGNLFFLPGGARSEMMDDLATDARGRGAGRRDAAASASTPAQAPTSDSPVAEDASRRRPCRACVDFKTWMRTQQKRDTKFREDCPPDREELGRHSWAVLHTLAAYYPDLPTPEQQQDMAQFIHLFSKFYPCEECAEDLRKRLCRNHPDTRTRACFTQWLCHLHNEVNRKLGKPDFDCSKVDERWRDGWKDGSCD
# NALP1 yeast inh – NALP1 inhibition | inhibition, % at 10 µM | hit rate 0.61% among 280,000 | AID 2071 | S. cerevisiae NALP1/ASC/caspase-1 growth, X-gal OD620, 72 h; in the data active = inhibition mostly above about 24%, no sharp cut-off; inactive = mostly below about 32%
# NALP3 yeast inh – inhibitors of NALP3 inflammasome in yeast. inhibition, % at 10 µM. hit rate 0.39% among 330,000. Yeast reconstituted NLRP3/ASC/caspase-1, beta-gal luminescence, 24 h;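 active = inhibition of 50% or more; inactive = inhibition below 50%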;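 note: plate controls were induced DMSO wells for no effect and uninduced yeast grown without galactose for full effect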
# ATG4B inh – ATG4B (human) cysteine protease inhibition; Q9Y4P1; ATG4B cleavage of LC3-PLA2, NBD-HPC fluorescence, 1 h; inhibition, % at 8.33 µM; hit rate 0.51% among 340,000; in the data active = inhibition above about 40%
# Target sequence (Q9Y4P1 whole entry, looked up): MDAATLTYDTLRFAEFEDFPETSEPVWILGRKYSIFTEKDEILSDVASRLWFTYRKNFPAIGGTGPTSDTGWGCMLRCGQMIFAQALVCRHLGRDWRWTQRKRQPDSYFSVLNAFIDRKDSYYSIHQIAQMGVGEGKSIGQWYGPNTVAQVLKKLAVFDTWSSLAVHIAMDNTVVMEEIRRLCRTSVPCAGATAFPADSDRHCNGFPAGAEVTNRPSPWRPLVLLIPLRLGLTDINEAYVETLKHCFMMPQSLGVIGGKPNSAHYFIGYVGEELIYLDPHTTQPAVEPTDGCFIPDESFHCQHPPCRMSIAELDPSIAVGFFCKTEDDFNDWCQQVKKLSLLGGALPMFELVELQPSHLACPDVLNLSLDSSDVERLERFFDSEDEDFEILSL
# Calb FLC – affects C. albicans growth with fluconazole; growth inhibition, % (no concentration beside the values); C. albicans CaCi-2 (fluconazole-resistant clinical isolate) + fluconazole, Alamar Blue growth, 48 h; hit rate 0.57% among 300,000;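 active = growth inhibition above about 58% in most replicates, limit read from the data, passing the limit was not always enough; inconclusive = exactly half the replicates above a set limit; inactive = most replicates below a set limit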;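 note: all wells also contain fluconazole at 8 µg/ml as a sub-toxic cotreatment; 0% = median of DMSO wells and 100% = median of geldanamycin control wells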
# UCH37 DUB inh – inhibitors of human deubiquitinating enzyme UCH37; Q9Y5K5; purified proteasome/UCH37, Ub-AMC cleavage fluorescence; inhibition, % (concentration not given with the values); hit rate 0.33% among 330,000;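 active = mean inhibition over replicate wells above about 20%, limit read from the data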;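 note: 0% = compound-free wells with enzyme and 100% = wells lacking proteasome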
#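 Material: human UCH37 enzyme supplied as purified proteasome complex / Amount: 0.15 nM proteasome as dispensed / Buffer or medium: pH 7.4 Tris-HCl (50 mM) with ovalbumin, ATP-MgCl2, DTT / Times: preincubation 30 min, reaction 25 min, room temperature / Technique: AMC fluorescence from Ub-AMC cleavage, excitation 355 nm, emission 460 nm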
# An asterisk follows results filed as active; i = inactive; ? = inconclusive; . = not tested or not shown.
SMILES,ALR H2O2 inh,NALP1 yeast inh,NALP3 yeast inh,ATG4B inh,Calb FLC,UCH37 DUB inh
COc1ccc2c(c1)N(C)/C(=C/c1cccc[n+]1C)S2,97.3*,2.8,1.7,-1.9,-7.1,10.0
COc1ccccc1N1CCN(CCCn2c(=S)[nH]c3ccccc3c2=O)CC1,96.8*,11.4,17.6,-2.6,-4.9,-1.1
COc1ccc(N2CC(C(=O)NN=Cc3ccc(C)cc3)CC2=O)cc1 (centres undefined),.,.,.,.,.,2.2
CCOC(=O)Cc1cc(=O)n(-c2nc3ccccc3s2)[nH]1,97.6*,-4.6,3.0,25.9,0.9,0.1
C=C(C)Cn1c(SCC(=O)NN=Cc2ccccc2)nc2ccccc2c1=O,.,.,.,.,.,2.6
O=C(CCc1ccc(S(=O)(=O)NC2CCCCC2)cc1)N(Cc1ccccc1)Cc1ccccc1,-49.5,5.5,3.6,2.9,-5.1,32.6*
COc1ccc(C(=O)N2CCN=C2SCc2cccnc2)c(OC)c1,99.7*,-0.7,3.4,-7.9,-2.4,7.1
Cc1ccccc1N1C(S)=C(C#N)C(=O)NC1c1ccco1 (centres undefined),-5.7,4.5,12.8,3.3,13.5,0.1
COc1cc(NC(C)CCCN)c2ncccc2c1Oc1ccccc1 (centres undefined),.,58.1*,3.6,-2.4,-7.8,2.8
Cc1ccc(-n2c(N)c(-c3nc4ccccc4n3C)sc2=S)cc1,9.8,-5.5,9.4,5.2,-5.8,-3.2
O=c1c2cc(N3CCOCC3)ccc2[nH]c(=S)n1CCCN1CCN(c2ccccc2F)CC1,1.7,-7.4,13.6,.,.,-44.4
O=C(O)CCC(=NNc1ccc([N+](=O)[O-])cc1S(=O)(=O)N1CCOCC1)c1cccs1,.,.,.,.,.,7.7
COc1ccc(C(=O)NC(=S)NNC(=O)CNC(=O)C2CCCCC2)cc1,98.9*,10.8,10.1,2.0,-1.4,1.8
Nc1ccc2nc(SCC(=O)N3CCOCC3)sc2c1,99.5*,39.6*,13.8,13.9,-14.2,3.2
CNc1nc(NN=Cc2cc3c(cc2[N+](=O)[O-])OCO3)nc(Nc2ccccc2)n1,.,.,.,.,.,7.3
CN(Cc1c(C(=O)NN=Cc2ccc(O)cc2)nnn1-c1nonc1N)C1CCCCC1,.,.,.,.,.,4.6
C/C(=N\NC(=O)CN1CCN(S(=O)(=O)c2ccc(C)cc2)CC1)c1ccc(O)cc1,99.1*,-7.1,3.0,-0.5,4.1,.
Cc1csc(NC(=O)C(CC(C)C)NS(=O)(=O)c2ccc3c(c2)oc(=O)n3C)n1 (centres undefined),0.2,45.9*,19.0,-1.9,10.4,1.9
O=C(CSc1nc2ccccc2s1)Nn1cnnc1,98.5*,24.2*,-12.3,-17.3,1.8,7.1
Cc1cc(C)n2cc(CSc3nc4ccccc4[nH]3)nc2n1,99.0*,5.8,10.8,6.0,-5.8,-3.1
CCOc1ccc(CCNC(=O)CS(=O)Cc2nc(-c3ccc(C)cc3)oc2C)cc1 (centres undefined),99.2*,18.4,13.8,4.5,?,2.6
CC(=NNC(=O)c1ccc(-c2ccccc2)cc1)c1ccco1,.,.,.,.,.,-5.1
Nc1cc(=O)[nH]c(SCc2cccc3ccccc23)n1,98.5*,10.3,2.1,5.3,5.6,3.1
O=C(Cc1ccc2c(c1)OCCO2)c1c(O)cc(O)cc1O,26.8,20.4,-6.0,-3.9,5.3,-1.7
Cc1cccc(C)c1OCC(=O)NN=Cc1ccc2c(c1)OCO2,.,.,.,.,.,0.4
SMILES,ALR H2O2 inh,NALP1 yeast inh,NALP3 yeast inh,ATG4B inh,Calb FLC,UCH37 DUB inh
CC(=O)c1ccc(Nc2cc(C)nc3c(C)cccc23)cc1,-12.5,28.0*,9.9,-24.8,7.6,-25.7
N#CCCn1cc(C=N/N=C2\NC(=O)C(CC(=O)O)S2)c(-c2ccc(F)cc2)n1 (centres undefined),.,.,.,.,.,4.7
Cc1ccc(OCCn2c(C)c(C=Nn3cnnc3)c3ccccc32)cc1,.,.,.,.,.,6.3
Cc1cccc(N2C(=O)CCC2=O)c1,-8.2,16.0,5.4,-0.8,-6.4,-1.2
COc1cc([N+](=O)[O-])cc(C=NNC(=O)Cn2nccc2C)c1O,.,.,.,.,.,16.4
Nc1ccc(Oc2ccc(Br)cc2)cc1,31.5,.,42.1,11.6,-7.9,1.4
Cc1ccc(NC2CCCCC2NS(=O)(=O)c2ccccc2)c(C)c1 (centres undefined),85.8*,29.9,17.8,10.7,-3.7,-0.2
Cc1ccc(NC(=O)CCNC(=O)c2ccco2)cc1,-25.1,15.7,-8.0,1.1,15.0,4.1
O=C(NN=Cc1cccc([N+](=O)[O-])c1)c1cccc2cc[nH]c12,.,.,.,.,.,2.6
Oc1[nH]c2ccccc2c1C=NCC1CCCO1 (centres undefined),98.2*,37.9,14.8,-9.1,-7.8,10.3
O=C(Cn1cccc1C(=O)c1ccccc1)NCCCc1ccccc1,-9.5,12.4,12.7,18.2,-5.6,0.9
O=C(CCl)Nc1ccc(N=Nc2ccccc2)cc1,.,78.5*,.,-15.0,-33.6,6.9
c1ccc2c(c1)CCC2=NNc1nc2ccccc2[nH]1,.,.,.,.,.,3.8
O=C(c1ccco1)N1CCN(c2ncnc3c(-c4ccccc4)nsc23)CC1,5.1,3.4,3.3,-6.5,89.0*,-8.5
c1ccc(-c2noc(CN3CCN(c4ccccc4)CC3)n2)cc1,82.0*,-0.5,1.8,-4.7,-8.3,2.0
CCOc1ccc(/C(O)=C/C(=O)C(=O)Nc2ccc(S(=O)(=O)NC(C)=O)cc2)cc1,98.0*,23.9,16.4,5.8,-6.6,12.9
O=C(O)COc1ccccc1-c1ccccc1,-1.7,-5.8,0.1,-6.6,-8.9,2.7
COCCCNS(=O)(=O)c1ccc(S(=O)(=O)N2CCCC2)cc1,-6.6,38.4*,6.6,-15.5,-15.3,3.2
Cn1cc(SCC(=O)NCC2CCCO2)c2ccccc21 (centres undefined),97.4*,.,18.9,1.5,-7.5,5.1
CC(C)=C1C2CCC1C1C(=O)N(NC(=O)COc3ccc(Cl)c(C)c3)C(=O)C21 (centres undefined),-6.3,41.0*,14.5,-1.1,-1.6,2.2
O=C(NN=Cc1cccc2ccccc12)c1cccc(F)c1,.,.,.,.,.,-0.2
CSc1nncc(C(C)=NNc2ccccc2)n1,.,.,.,.,.,-1.4
CCn1c(/C=C/c2cc(Br)ccc2O)nc2ccccc2c1=O,74.1,3.2,23.4,1.7,7.8,-39.6
Cc1c(Cl)cccc1NC(=O)CSCC(N)=O,-3.8,9.3,-0.1,-5.2,10.9,0.3
COc1ccccc1OCC(=O)NCCSCc1ccc(Cl)cc1,25.4,63.8*,21.2,-0.4,49.5,-1.3
CC(=O)c1cccc(NC(=S)NC(=O)c2ccc(C)cc2Cl)c1,15.7,37.2*,8.7,0.6,20.4,.
Cc1ccc2ccc(C(Nc3ccccn3)c3ccccc3)c(O)c2n1 (centres undefined),.,-11.6,-0.2,-7.3,-4.7,4.3
Nc1nc(SCC(=O)Nc2ccc([N+](=O)[O-])cc2)n[nH]1,97.2*,2.9,-9.9,2.6,0.0,4.5
CC(=NNC(=O)c1cc(C)oc1C)c1ccc(N2CCOCC2)cc1,.,.,.,.,.,-0.2
